# Experimental data of several laboratories.
# Each line is one published result; the experiments were not run side by side.
# NTRK3: NT-3 growth factor receptor (NTRK3, Homo sapiens, UniProt Q16288)
SMILES,target,effect on,action,method,cell line,concentration,inhibition
COC(=O)c1c(O)ccc(O)c1C(=O)c1c(O)cc2c(c1O)[C@@H]1C=C[C@@]3(C2)[C@@H](OC(C)=O)c2cc(C)cc(O)c2C(=O)C3(O)C1=O (some centres unmarked),"PSMB6/PSMB5/PSMB7 (Homo sapiens, UniProt P28072+P28074+Q99436)",enzyme activity in cells,inhibitor,,MCF7,20 µg/mL,67%
CCN(CC)CCNC(=O)c1c(C)[nH]c(/C=C2\C(=O)Nc3ccc(F)cc32)c1C,"Dual specificity mitogen-activated protein kinase kinase 7 (MAP2K7, Homo sapiens, UniProt O14733)",enzyme activity,inhibitor,,,0.3 µM,11%
CN(C)C1CCN(CC#Cc2nn(C3CCCC3)c3nc(NCc4ccccc4)ncc23)C1 (centres unmarked),"RAC-alpha serine/threonine-protein kinase (AKT1, Homo sapiens, UniProt P31749)",enzyme activity,inhibitor,FRET,,1 µM,5%
OCc1cc(C(O)CNCCCCCCOCCCCc2ccccc2)ccc1O (centres unmarked),"C-X-C chemokine receptor type 4 (CXCR4, Homo sapiens, UniProt P61073)",calcium signal,antagonist,,U87.CD4.CXCR4,4 µM,11%
CC1=C(/C=C/C(C)=C/C=C/C(C)=C/CO)C(C)(C)CCC1,"Prothrombin (Rattus norvegicus, UniProt P18292)",enzyme activity,inhibitor,,,200 µg/mL,46%
Cc1ccc(C)c(NC(=O)CSc2nnc(Cc3cc(=O)[nH]c(=O)[nH]3)n2-c2ccc(Cl)cc2)c1,"Poly [ADP-ribose] polymerase tankyrase-1 (TNKS, Homo sapiens, UniProt O95271)",enzyme activity,inhibitor,,,0.1 µM,3%
O=C(Nc1ccc(C(F)(F)F)cc1)Nc1cccc(C(=O)Nc2ccc3[nH]ncc3c2)c1,NTRK3,enzyme activity,inhibitor,FRET,,1 µM,13.5%
C[C@H]1C[C@@H](N2C(=N)N[C@](C)(c3cccc(Nc4ccc(C5CC5)nc4)c3Cl)CC2=O)CCO1,"Cathepsin E (CTSE, Homo sapiens, UniProt P14091)",enzyme activity,inhibitor,,,10 µM,86%
CC(=O)c1nn(CC(=O)N2C[C@H](F)C[C@H]2C(=O)Nc2cccc(Br)n2)c2ccc(-c3cnc(C)nc3)cc12,"Dipeptidyl peptidase 4 (DPP4, Homo sapiens, UniProt P27487)",enzyme activity,inhibitor,,,10 µM,-1%
O=C(Nc1ccc(OC(F)(F)F)cc1)Nc1cccc(C(=O)Nc2ccc3[nH]ncc3c2)c1,NTRK3,enzyme activity,inhibitor,FRET,,1 µM,17.3%
CCN(c1cc(C#CCN2CCOCC2)cc(C(=O)NCc2c(C)cc(C)[nH]c2=O)c1C)[C@H]1CC[C@H](N(C)CCOC)CC1,"Histone-lysine N-methyltransferase SMYD3 (SMYD3, Homo sapiens, UniProt Q9H7B4)",enzyme activity,inhibitor,,,1 µM,13%
